# Assay outcomes: PubChem, The Scripps Research Institute Molecular Screening Center
# Sampled rows, rich in hits. Any-hit rate of the full collection: about 1.9%.
# LEDGF integ inh = blocks HIV-1 LEDGF/p75-dependent DNA integration; TR-FRET IN-LEDGF/p75 DNA integration, Eu/Cy5; inhibition, % at 3.7 µM; hit rate 0.64% among 370,000;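 active = inhibition above the screen-wide mean plus 3 SD, cut at about 13% in these data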;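 also: signal is the Cy5 over europium emission ratio at 671 and 618 nm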
# TDP2 inh = TDP2 (human) inhibition, absorbance primary screen. AID 720702. hit rate 0.34% among 370,000. inhibition, % at 12.8 µM. recombinant TDP2, T5PNP hydrolysis, p-nitrophenol absorbance 415 nm. O95551;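 active = inhibition above the mean of all tested compounds plus 3 SD, set per campaign, cut at about 25% in these data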
#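 Read-out basis: percent inhibition. System: recombinant human TDP2. Buffer or medium: Mg2+-containing Tris-HCl buffer, pH 7.5. Repeats: single replicate. Timing: reaction 2 h, 37 °C. Benchmarks: high control without enzyme, low control DMSO plus TDP2. Probe or stimulus: 5 mM T5PNP. Doses: 12.8 µM only. Measured by: epi absorbance of p-nitrophenol freed from T5PNP by hydrolysis.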
# Tn7 DDE FP = DD(E)-Tn7 binding inhibition, primary FP screen; P02675; FP displacement of FITC-Tn7 peptide from fibrin DD(E); 0% = median of compound wells per plate; inhibition, % at 8.3 µM; hit rate 0.13% among 370,000;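 active = inhibition above the mean of compounds falling within the control limits plus 3 SD of them, cut at about 14% in these data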
#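 Assay system: human fibrin DD(E) protein / Input: 2 µM fibrin DD(E) / Benchmarks: high control of 10 µM Aha-Tn7 peptide / Measured by: fluorescence polarization of the labelled Tn7 tracer / Medium: Tris buffer with calcium and detergent, pH 7.8 / Timing: 10 min compound pre-incubation, 3 h probe incubation at room temperature / Repeats: one replicate per compound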
# Tn6 DDE FP = disrupts Tn6 cyclic peptide binding to fibrin D-Dimer-E complex; hit rate 0.21% among 370,000; inhibition, % at 8.3 µM; Fibrin DD(E) TRITC-Tn6 fluorescence polarization displacement; P02675;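 active = inhibition above a per-campaign cutoff: mean of compounds within control limits plus 3 SD, cut at about 15% in these data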
# UHRF1 MBD2 ctr = human UHRF1 methylated DNA binding inhibitors | hit rate 0.75% among 370,000 | AID 687016 | UHRF1 binding to methylated oligo, TR-FRET | Q96T88 | inhibition, % at 4.4 µM; in the data active = inhibition above about 21%;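 also: UHRF1 SRA domain binding a hemimethylated CpG hairpin DNA probe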
# MBD2 DNA inh = inhibitors of human MBD2 binding to methylated oligonucleotide | hit rate 0.31% among 370,000 | TR-FRET | inhibition, % at 4.4 µM | AID 686964; in the data active = inhibition above about 13%
# Target sequence (Q9UBB5 whole entry, looked up): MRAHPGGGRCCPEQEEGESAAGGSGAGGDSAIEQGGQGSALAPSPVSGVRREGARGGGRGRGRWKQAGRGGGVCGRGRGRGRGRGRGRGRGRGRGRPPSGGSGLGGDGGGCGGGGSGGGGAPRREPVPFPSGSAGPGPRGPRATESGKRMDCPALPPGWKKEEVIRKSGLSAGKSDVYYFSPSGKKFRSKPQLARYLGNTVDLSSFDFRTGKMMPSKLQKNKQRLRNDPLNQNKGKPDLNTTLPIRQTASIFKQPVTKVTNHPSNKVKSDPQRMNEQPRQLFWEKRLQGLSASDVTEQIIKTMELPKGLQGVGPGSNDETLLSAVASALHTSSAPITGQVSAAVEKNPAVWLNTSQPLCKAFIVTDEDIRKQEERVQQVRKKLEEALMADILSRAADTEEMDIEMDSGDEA
# Hits are given with their value; - = inactive.
SMILES,LEDGF integ inh,TDP2 inh,Tn7 DDE FP,Tn6 DDE FP,UHRF1 MBD2 ctr,MBD2 DNA inh
COc1ccc(CCNCC2C(Oc3ccc(Cl)cc3)C(=O)N2c2ccccc2C)cc1OC (centres undefined),-,-,-,-,23,-
COc1ccc(-n2c(COc3ccc(Cl)cc3)nnc2SCC(=O)Nc2ccc(Oc3ccccc3)cc2)cc1,-,-,-,-,-,-
CCOc1c(C(N)=O)cc([N+](=O)[O-])cc1[N+](=O)[O-],-,-,-,-,-,-
CSc1ccccc1NC(=O)Cc1ccccc1,-,-,-,-,23,-
COc1cc2c(cc1OC)C(C)=NC1(CCCCC1)C2,-,-,-,-,-,-
O=C(Cc1ccccc1)N/N=C/c1cc(Br)cc(Cl)c1O,-,-,-,-,57.8,-
CCCC(=O)N(c1ccc(C(=O)O)cc1)c1nc(-c2ccccc2)c(C)s1,-,-,-,-,41.0,-
NS(=O)(=O)c1ccc(NCc2c(F)cccc2Cl)cc1,-,-,-,-,-,-
Cc1cc(Br)ccc1NC(=O)C1CSC2(C)CCC(=O)N12 (centres undefined),-,-,-,-,35.5,-
O=C(O)[C@@H]1C[C@@H](O)CN1,-,-,-,-,-,-
O=C(Nc1ccc(-c2nc3ccccc3c(=O)o2)cc1)c1ccco1,-,-,-,-,21,-
C=CCN1[C@@H](C)[C@H](c2ccccc2)Oc2cccc(N3CCCC(C)C3)c2S1(=O)=O (some centres undefined),-,-,-,-,23,-
CC1(C(=O)NCc2ccccc2)Cc2c(-c3ccccc3)ccnc2O1 (centres undefined),-,-,-,-,66,-
COc1ccccc1-c1nnc(SCC(=O)NCc2c(C)c(Cl)cc(C(C)C)c2O)o1,-,-,-,-,43,-
COc1cc2c(cc1OC)C(c1ccccc1)NC(C)(C)C2 (centres undefined),-,-,-,-,46,-
CCCc1nnc(NC(=O)CCC(=O)NC2CCCC2)s1,-,-,-,-,23,-
O=C(N[C@H](Cc1ccccc1)C(=O)NCc1ccccn1)[C@H]1O[C@@H](n2ccc(=O)[nH]c2=O)[C@H](O)[C@@H]1O,-,-,-,-,-,-
Cc1ccc(S(=O)(=O)N(C)[C@H]2C[C@H]3c4cc(-c5ccc6c(c5)OCO6)ccc4CCN3C[C@H]2[C@H](C)O)cc1,-,-,-,-,-,-
COc1cccc(C2c3c(oc4ccccc4c3=O)C(=O)N2CCCN2CCOCC2)c1OC (centres undefined),-,-,-,-,50,-
Cc1ccn2c(CC(C)(C)C)c(-c3ccc(F)cc3)nc2c1,-,-,-,-,22,-
COc1cc2c(cc1NC(=O)CSc1nnc(-c3cnccn3)n1-c1ccc(C)cc1)oc1ccccc12,-,-,-,-,-,-
O=C(c1cn2ccccc2n1)N1CCCC(Nc2ccc(F)c(F)c2)C1 (centres undefined),-,-,-,-,23,-
COC(=O)c1cc2c(c3c4cc(C)ccc4n(S(=O)(=O)c4ccc(C)cc4)c13)C(=O)N(Cc1ccc(N(C)C)cc1)C2,-,-,-,-,-,-
O=[N+]([O-])c1ccccc1S(=O)(=O)N1CCSCC1,-,-,-,-,66,-
CC(=O)NC1CCCCN(Cc2ccc(Cl)cc2)C1=O (centres undefined),-,-,-,-,-,-
SMILES,LEDGF integ inh,TDP2 inh,Tn7 DDE FP,Tn6 DDE FP,UHRF1 MBD2 ctr,MBD2 DNA inh
COc1ccc(-c2csc3nc(-c4ccc(C)cc4)oc(=O)c23)cc1OC,-,-,-,-,-,-
Cc1cc(=O)n2c3c(c4c(cc13)c(CN(C)C)cc(=O)n4C)OC2,-,86.0,-,-,-,-
Cc1cc(N2CCN(CC(C)(C)O)C[C@@H]2C)ccc1N1CCN(Cc2ccccc2)[C@@H](C)C1,-,-,-,-,-,-
Cc1nn(Cc2ccccc2Cl)c(C)c1NC(=O)c1noc2c1CCCCC2,-,-,-,-,-,-
COc1ccc(OC)c(NC(=O)C(C)N2c3cccc4cccc(c34)S2(=O)=O)c1 (centres undefined),30,-,-,-,-,-
COc1ccc(OC)c(NC(=O)COC(=O)CCS(=O)(=O)c2ccc(Cl)cc2)c1,-,-,-,-,21,-
COC(=O)c1cc2c(c3c4ccccc4n(S(=O)(=O)c4ccccc4)c13)C(=O)N(Cc1ccc(C(F)(F)F)cc1)C2,-,-,-,-,-,-
Cc1cc(C)c(S(=O)(=O)N2CCN(C(=O)c3cc(=O)[nH]c4ccccc34)CC2)c(C)c1,-,-,-,-,-,-
O=S(=O)(c1cccc2cccnc12)N1CCC(c2cn3ccccc3n2)CC1,-,-,-,-,-,-
CCC(Sc1nc2cc(OC)c(OC)cc2c(=O)n1Cc1ccc(OC)cc1)C(=O)NCCOC (centres undefined),-,-,-,-,23,-
CCN(CC(=O)Nc1ccccc1OC)C(=O)c1ccc(N(C)S(=O)(=O)c2ccc(C)cc2)cc1,-,-,-,-,-,-
O=S(=O)(c1ccc(C(F)(F)F)cc1)N1CCCc2nc(-c3ccccc3)ccc21,-,-,-,-,-,-
COCc1ccc(C(=O)N2CCCC(Nc3ccc4c(c3)OCCO4)C2)o1 (centres undefined),-,-,-,-,21,-
COc1ccc(-c2nnc(SC)nc2-c2ccc(OC)c([N+](=O)[O-])c2)cc1[N+](=O)[O-],-,-,-,-,24,-
CC1(OC(=O)CCc2ccccc2)C(=O)C=C2C=C(c3ccc(C#N)cc3)N(Cc3ccccc3)C=C2C1=O (centres undefined),-,-,-,-,-,-
O=C(Nc1nccs1)C1CCCN1S(=O)(=O)c1ccc(Cl)cc1 (centres undefined),-,-,-,-,25,-
Cc1nn(CC(=O)O)c(C)c1[N+](=O)[O-],-,-,-,-,-,-
COc1ccc(N2CC(NC(=O)c3cccc4ccccc34)CC2=O)cc1OC (centres undefined),-,-,-,-,-,-
COC(=O)c1ccccc1NC(=O)CSc1nnnn1CC(=O)O,-,-,-,-,-,-
COc1ccc(-c2sc3cc(OC)c(OC)cc3c2C#CCO)cc1,-,-,-,-,22,-
CC1=C(C(=O)N(C)C)CC(CC(=O)NCCCN(C)C)C(=O)N1CCCN1CCCC1=O (centres undefined),-,-,-,-,24,-
Cc1cc(C(=O)N/N=C/C=C/c2ccccc2)n[nH]1,-,-,-,-,-,-
CCOC(=O)c1sc2nc(C)nc(NCCc3ccccn3)c2c1C,-,-,-,-,69,-
Cc1ccc(Cn2cc(CN3CC(N4CCN(CCN(C)C)CC4)CS3(=O)=O)nn2)cc1 (centres undefined),-,-,-,-,-,-
